ChEMBL document CHEMBL4229344 (Eur J Med Chem, 2018)

How the values were obtained:
[1] = target: Cyclin-dependent kinase 2 (Homo sapiens) (UniProt P24941); experiment: Binding affinity to wild-type human full length CDK2 (M1 to L298 residues) expressed in bacterial expression system assessed as residual binding level at 1 uM by Kinomescan method relative to control
Outline: (§1)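 Single-concentration (1 μM) competition-binding screen run by KINOMEscan against a panel of 468 purified kinases and mutants. The read-out is the relative binding activity of the test compound to each kinase.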

[2] = target: Ribosomal protein S6 kinase beta-1 (Homo sapiens) (UniProt P23443); experiment: Binding affinity to wild-type human partial length S6K1 (M1 to S421 residues) expressed in mammalian expression system assessed as residual binding level at 1 uM by Kinomescan method relative to control
Sequence of Ribosomal protein S6 kinase beta-1 (Homo sapiens) (P23443 whole entry, looked up, the tested form may be a part): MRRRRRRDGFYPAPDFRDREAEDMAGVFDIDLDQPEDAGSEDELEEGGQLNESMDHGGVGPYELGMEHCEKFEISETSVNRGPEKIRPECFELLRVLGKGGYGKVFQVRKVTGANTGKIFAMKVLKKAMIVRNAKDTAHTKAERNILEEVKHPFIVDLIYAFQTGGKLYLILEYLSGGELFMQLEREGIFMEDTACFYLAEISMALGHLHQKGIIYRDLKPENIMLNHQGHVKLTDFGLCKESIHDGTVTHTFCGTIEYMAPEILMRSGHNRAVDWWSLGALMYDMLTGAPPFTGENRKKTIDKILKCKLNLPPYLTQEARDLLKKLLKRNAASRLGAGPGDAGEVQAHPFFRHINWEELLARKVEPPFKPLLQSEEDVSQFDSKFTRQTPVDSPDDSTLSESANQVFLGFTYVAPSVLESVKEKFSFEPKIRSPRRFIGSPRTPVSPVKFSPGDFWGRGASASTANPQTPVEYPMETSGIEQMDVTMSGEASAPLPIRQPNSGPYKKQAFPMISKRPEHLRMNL

[3] = target: Mitogen-activated protein kinase kinase kinase kinase 2 (Homo sapiens) (UniProt Q12851); experiment: Binding affinity to wild-type human partial length MAP4K2 (M1 to G318 residues) expressed in mammalian expression system assessed as residual binding level at 1 uM by Kinomescan method relative to control
Sequence of Mitogen-activated protein kinase kinase kinase kinase 2 (Homo sapiens) (Q12851 whole entry, the tested form may be a part): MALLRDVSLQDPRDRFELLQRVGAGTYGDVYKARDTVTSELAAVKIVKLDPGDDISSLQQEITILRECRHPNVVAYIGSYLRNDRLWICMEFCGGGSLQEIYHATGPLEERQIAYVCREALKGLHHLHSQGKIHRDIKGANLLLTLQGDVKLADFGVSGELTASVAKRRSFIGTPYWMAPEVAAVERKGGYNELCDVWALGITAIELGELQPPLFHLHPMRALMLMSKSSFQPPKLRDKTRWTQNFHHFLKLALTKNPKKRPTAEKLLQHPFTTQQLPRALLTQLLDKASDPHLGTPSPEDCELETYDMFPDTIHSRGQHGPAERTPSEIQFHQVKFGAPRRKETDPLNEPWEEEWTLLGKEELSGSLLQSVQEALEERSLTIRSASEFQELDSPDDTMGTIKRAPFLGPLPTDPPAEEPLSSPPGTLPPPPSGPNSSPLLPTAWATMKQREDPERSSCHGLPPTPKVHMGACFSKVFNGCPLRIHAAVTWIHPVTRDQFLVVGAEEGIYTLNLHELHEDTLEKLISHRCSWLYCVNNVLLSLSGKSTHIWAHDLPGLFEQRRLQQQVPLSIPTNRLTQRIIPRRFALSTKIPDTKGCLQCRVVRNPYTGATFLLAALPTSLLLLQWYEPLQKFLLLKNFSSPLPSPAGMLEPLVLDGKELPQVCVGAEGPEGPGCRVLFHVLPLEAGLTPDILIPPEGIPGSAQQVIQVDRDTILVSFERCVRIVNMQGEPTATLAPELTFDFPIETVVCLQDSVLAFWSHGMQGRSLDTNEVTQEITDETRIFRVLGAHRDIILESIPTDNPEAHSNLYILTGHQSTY

[4] = target: Serine/threonine-protein kinase RIO2 (Homo sapiens) (UniProt Q9BVS4); experiment: Binding affinity to wild-type human partial length RIOK2 (M1 to D313 residues) expressed in mammalian expression system assessed as residual binding level at 1 uM by Kinomescan method relative to control
Sequence of Serine/threonine-protein kinase RIO2 (Homo sapiens) (Q9BVS4 whole entry, looked up, the tested form may be a part): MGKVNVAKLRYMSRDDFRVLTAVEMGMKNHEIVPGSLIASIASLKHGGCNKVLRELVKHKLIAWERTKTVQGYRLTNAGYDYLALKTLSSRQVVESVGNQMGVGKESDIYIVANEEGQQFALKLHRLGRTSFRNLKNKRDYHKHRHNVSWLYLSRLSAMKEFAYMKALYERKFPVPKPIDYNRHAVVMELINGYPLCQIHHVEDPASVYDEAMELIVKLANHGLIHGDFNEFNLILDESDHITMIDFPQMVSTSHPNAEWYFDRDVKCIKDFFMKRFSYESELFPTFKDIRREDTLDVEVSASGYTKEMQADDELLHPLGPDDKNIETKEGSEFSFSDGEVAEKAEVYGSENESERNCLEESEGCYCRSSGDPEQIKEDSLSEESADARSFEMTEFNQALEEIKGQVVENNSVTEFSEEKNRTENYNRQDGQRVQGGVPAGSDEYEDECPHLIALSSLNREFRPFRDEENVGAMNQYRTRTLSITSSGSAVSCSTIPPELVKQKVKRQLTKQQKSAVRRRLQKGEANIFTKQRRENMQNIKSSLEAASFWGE
Outline: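 KINOMEscan competition binding against a panel of 468 purified kinases/mutants, compound tested at 1 μM; readout is relative binding activity versus control.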

[5] = target: Tyrosine-protein kinase Fyn (Homo sapiens) (UniProt P06241); experiment: Binding affinity to wild-type human partial length FYN (T243 to L534 residues) expressed in bacterial expression system assessed as residual binding level at 1 uM by Kinomescan method relative to control
Outline: (§2)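 Kinome-wide competition binding screen against a panel of 468 purified kinases/mutants, with the test compound at a single concentration of 1 μM. Read-out is the relative binding activity of each kinase in the presence of compound.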

[6] = target: Dual serine/threonine and tyrosine protein kinase (Homo sapiens) (UniProt Q6XUX3); experiment: Binding affinity to wild-type human full length RIPK5 (M1 to T929 residues) expressed in mammalian expression system assessed as residual binding level at 1 uM by Kinomescan method relative to control
Outline: (§3)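 Single-concentration KINOMEscan (DiscoverX) binding screen at 1 μM against a panel of 468 purified kinases and mutants. The read-out is binding relative to control.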

[7] = target: RAC-alpha serine/threonine-protein kinase (Homo sapiens) (UniProt P31749); experiment: Binding affinity to wild-type human partial length AKT1 expressed in bacterial expression system assessed as residual binding level at 1 uM by Kinomescan method relative to control; outline: as §3
Sequence of RAC-alpha serine/threonine-protein kinase (Homo sapiens) (P31749 whole entry, the tested form may be a part): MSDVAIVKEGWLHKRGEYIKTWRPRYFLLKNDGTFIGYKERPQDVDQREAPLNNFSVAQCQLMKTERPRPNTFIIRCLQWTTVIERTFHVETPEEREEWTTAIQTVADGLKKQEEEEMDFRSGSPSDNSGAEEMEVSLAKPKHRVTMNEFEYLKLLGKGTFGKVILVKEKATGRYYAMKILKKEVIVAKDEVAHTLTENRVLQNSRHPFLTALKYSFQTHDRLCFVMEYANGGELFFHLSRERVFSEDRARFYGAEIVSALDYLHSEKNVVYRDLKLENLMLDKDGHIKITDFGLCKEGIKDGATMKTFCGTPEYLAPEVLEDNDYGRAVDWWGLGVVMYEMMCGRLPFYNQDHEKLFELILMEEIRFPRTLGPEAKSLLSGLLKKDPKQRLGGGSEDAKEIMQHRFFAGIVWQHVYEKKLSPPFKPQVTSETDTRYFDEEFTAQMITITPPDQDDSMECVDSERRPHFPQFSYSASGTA

[8] = target: Ephrin type-B receptor 6 (Homo sapiens) (UniProt O15197); experiment: Binding affinity to wild-type human partial length EPHB6 (Q634 to P948 residues) expressed in mammalian expression system assessed as residual binding level at 1 uM by Kinomescan method relative to control
[9] = test system: Phosphatidylinositol 4,5-bisphosphate 3-kinase catalytic subunit alpha isoform (Homo sapiens), P42336 [Q546K]; experiment: Binding affinity to human partial length PIK3CA Q546K mutant (R108 to N1068 residues) expressed in mammalian expression system assessed as residual binding level at 1 uM by Kinomescan method relative to control
Sequence of Phosphatidylinositol 4,5-bisphosphate 3-kinase catalytic subunit alpha isoform (Homo sapiens), P42336 [Q546K] (P42336 whole entry Q546K, the tested form may be a part, canonical isoform): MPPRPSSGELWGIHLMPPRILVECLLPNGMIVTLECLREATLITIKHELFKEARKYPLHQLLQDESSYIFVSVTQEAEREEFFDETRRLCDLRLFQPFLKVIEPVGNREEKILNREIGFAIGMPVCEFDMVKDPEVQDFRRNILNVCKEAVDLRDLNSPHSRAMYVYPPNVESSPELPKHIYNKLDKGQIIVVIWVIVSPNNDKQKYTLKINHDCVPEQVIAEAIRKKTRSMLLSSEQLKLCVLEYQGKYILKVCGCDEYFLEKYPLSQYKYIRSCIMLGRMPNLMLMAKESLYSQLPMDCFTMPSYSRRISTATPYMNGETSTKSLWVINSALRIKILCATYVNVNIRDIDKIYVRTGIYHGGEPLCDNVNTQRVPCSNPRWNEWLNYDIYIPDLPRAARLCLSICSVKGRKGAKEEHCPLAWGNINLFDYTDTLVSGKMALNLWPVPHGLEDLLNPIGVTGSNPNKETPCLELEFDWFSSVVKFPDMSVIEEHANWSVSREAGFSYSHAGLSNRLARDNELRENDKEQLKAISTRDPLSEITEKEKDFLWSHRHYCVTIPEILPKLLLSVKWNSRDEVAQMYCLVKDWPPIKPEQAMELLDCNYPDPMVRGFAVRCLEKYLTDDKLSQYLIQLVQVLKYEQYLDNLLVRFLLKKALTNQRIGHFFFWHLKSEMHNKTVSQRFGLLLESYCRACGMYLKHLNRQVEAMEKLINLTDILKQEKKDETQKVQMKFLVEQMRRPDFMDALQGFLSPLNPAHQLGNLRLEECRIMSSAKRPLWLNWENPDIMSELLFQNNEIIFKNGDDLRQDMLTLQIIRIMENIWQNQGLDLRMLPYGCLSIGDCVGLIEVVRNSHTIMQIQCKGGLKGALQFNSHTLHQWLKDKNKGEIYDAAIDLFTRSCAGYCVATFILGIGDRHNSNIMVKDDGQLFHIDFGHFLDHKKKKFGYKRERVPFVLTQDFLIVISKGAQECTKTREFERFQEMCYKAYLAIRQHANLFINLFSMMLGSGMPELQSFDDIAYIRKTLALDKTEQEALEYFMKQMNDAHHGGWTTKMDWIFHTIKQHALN
Outline: (§4)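 Kinome-wide single-concentration binding screen (KINOMEscan) at 1 μM against a panel of 468 purified kinases and mutants. Read-out is relative binding of each kinase compared with control. Selectivity across the panel was summarised as an S(10) score.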

[10] = target: Proto-oncogene tyrosine-protein kinase ROS (Homo sapiens) (UniProt P08922); experiment: Binding affinity to wild-type human partial length ROS1 (A1921 to N2240 residues) expressed in bacterial expression system assessed as residual binding level at 1 uM by Kinomescan method relative to control
[11] = target: Dual specificity tyrosine-phosphorylation-regulated kinase 2 (Homo sapiens) (UniProt Q92630); experiment: Binding affinity to wild-type human full length DYRK2 (M1 to S528 residues) expressed in mammalian expression system assessed as residual binding level at 1 uM by Kinomescan method relative to control; outline: as §1
[12] = target: Proto-oncogene tyrosine-protein kinase receptor Ret (Homo sapiens) (UniProt P07949); experiment: Binding affinity to wild-type human partial length RET (E713 to D1014 residues) expressed in bacterial expression system assessed as residual binding level at 1 uM by Kinomescan method relative to control
[13] = test system: Mast/stem cell growth factor receptor Kit (Homo sapiens), P10721 [V559D,V654A]; experiment: Binding affinity to human partial length KIT V559D/V654A double mutant (Y545 to D952 residues) expressed in bacterial expression system assessed as residual binding level at 1 uM by Kinomescan method relative to control; outline: as §4
[14] = target: Ribosomal protein S6 kinase alpha-6 (Homo sapiens) (UniProt Q9UK32); experiment: Binding affinity to wild-type human partial length N-terminal RSK4 kinase domain 1 (M1 to E397 residues) expressed in mammalian expression system assessed as residual binding level at 1 uM by Kinomescan method relative to control
Sequence of Ribosomal protein S6 kinase alpha-6 (Homo sapiens) (Q9UK32 whole entry, the tested form may be a part): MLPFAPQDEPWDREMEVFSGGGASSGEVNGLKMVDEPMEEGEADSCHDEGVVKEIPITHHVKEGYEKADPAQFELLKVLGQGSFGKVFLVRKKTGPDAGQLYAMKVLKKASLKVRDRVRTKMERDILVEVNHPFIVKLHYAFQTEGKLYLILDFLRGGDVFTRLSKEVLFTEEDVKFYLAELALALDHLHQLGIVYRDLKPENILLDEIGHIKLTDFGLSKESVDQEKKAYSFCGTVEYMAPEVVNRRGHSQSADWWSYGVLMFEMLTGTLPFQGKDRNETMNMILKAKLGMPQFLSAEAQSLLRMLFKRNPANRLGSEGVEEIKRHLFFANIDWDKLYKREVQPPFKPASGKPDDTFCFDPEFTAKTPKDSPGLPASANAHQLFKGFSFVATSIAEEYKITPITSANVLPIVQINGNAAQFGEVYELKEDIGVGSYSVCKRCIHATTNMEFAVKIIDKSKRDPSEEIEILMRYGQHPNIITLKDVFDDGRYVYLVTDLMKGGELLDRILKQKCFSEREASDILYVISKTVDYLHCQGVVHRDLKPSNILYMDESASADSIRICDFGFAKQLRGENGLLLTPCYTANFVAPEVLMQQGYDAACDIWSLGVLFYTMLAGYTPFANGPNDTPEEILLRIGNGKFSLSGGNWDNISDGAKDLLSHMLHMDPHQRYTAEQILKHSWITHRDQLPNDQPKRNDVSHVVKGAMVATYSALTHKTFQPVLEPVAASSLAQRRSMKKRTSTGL

[15] = target: Dual specificity tyrosine-phosphorylation-regulated kinase 1B (Homo sapiens) (UniProt Q9Y463); experiment: Binding affinity to wild-type human full length DYRK1B (M1 to S629 residues) expressed in bacterial expression system assessed as residual binding level at 1 uM by Kinomescan method relative to control
Sequence of Dual specificity tyrosine-phosphorylation-regulated kinase 1B (Homo sapiens) (Q9Y463 whole entry, looked up, the tested form may be a part): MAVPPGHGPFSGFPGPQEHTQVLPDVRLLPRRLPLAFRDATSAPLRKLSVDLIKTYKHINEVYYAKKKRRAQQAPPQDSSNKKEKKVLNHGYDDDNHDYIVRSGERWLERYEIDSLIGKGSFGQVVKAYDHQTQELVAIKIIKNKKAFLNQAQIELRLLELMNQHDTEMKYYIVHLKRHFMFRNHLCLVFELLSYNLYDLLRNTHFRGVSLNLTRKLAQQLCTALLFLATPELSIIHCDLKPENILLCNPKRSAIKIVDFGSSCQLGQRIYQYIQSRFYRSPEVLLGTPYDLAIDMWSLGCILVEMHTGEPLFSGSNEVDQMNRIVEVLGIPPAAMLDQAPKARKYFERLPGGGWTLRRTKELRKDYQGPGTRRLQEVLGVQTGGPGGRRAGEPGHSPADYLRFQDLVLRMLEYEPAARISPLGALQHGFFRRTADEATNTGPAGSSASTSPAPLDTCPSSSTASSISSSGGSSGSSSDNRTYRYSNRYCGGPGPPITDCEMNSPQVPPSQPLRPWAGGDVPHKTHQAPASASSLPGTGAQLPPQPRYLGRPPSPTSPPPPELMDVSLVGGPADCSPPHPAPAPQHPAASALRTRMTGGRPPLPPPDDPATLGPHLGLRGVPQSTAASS
Outline: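 KINOMEscan competition binding against 468 purified kinases/mutants, test compound at 1 µM; residual binding relative to control.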

[16] = target: Mitogen-activated protein kinase 4 (Homo sapiens) (UniProt P31152); experiment: Binding affinity to wild-type human partial length ERK4 (M1 to L365 residues) expressed in bacterial expression system assessed as residual binding level at 1 uM by Kinomescan method relative to control; outline: as §2
[17] = target: cAMP-dependent protein kinase catalytic subunit alpha (Homo sapiens) (UniProt P17612); experiment: Binding affinity to wild-type human partial length PKAC-alpha (G10 to F351 residues) expressed in bacterial expression system assessed as residual binding level at 1 uM by Kinomescan method relative to control
[18] = Cytotoxicity against mouse BA/F3 cells after 72 hrs by CellTiter-Glo or CCK-8 assay; assay type: cell-based, BaF3
Outline: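 Parental BaF3 or IL-3-independent TEL-kinase BaF3 lines, made by retroviral infection and puromycin selection, grown in RPMI 1640 with 10% FBS. Cells seeded at 1–3 × 10^4 cells/mL with serial compound concentrations for 72 h. Viability read by CellTiter-Glo luminescence or CCK-8 absorbance at 450/655 nm and normalised to DMSO. GI50 obtained by triplicate testing with linear regression. Selectivity is the ratio of the two GI50 values.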

[19] = target: Serine/threonine-protein kinase 24 (Homo sapiens) (UniProt Q9Y6E0); experiment: Binding affinity to wild-type human partial length MST3 (A30 to S311 residues) expressed in bacterial expression system assessed as residual binding level at 1 uM by Kinomescan method relative to control
[20] = target: Platelet-derived growth factor receptor alpha (Homo sapiens, UniProt P16234); experiment: Inhibition of PDGF-induced PDGFRalpha autophosphorylation at Y849 residue in human NCI-H1703 cells after 2 hrs in presence of PDGF-AA by Western blot analysis; assay type: cell-based

Cc1ccc(NC(=O)c2ccc(CN(CCN(C)C)C(=O)c3cccnc3)cc2)cc1Nc1nccc(-c2cccnc2)n1
Activity [1]: 95%
Activity [2]: 100%
Activity [3]: 100%
Activity [4]: 87%
Activity [5]: 80%
Activity [6]: 81%
Activity [7]: 95%
Activity [8]: 100%
Activity [9]: 90%
Activity [10]: 99%
Activity [11]: 100%
Activity [12]: 80%
Activity [13]: 25%
Activity [14]: 100%
Activity [15]: 51%
Activity [16]: 89%
Activity [17]: 95%
GI50 at 72 h [18]: > 10 µM
Activity [19]: 100%
inhibition [20]: Dose-dependent effect
